Reference: the EternaBench riboswitch data

Test system: MS2 coat protein
Test: apparent Kd, MS2 coat protein; higher = weaker binding; RNA-MaP array; FMN 200 µM where present
Method in brief: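 The titrant was SNAP-549-labelled MS2 coat protein, run from 0.7 or 1.5 nM in doubling steps to 3 µM. It was applied to designs transcribed by stalled E. coli RNA polymerase on Illumina sequencing-chip clusters, without ligand first and then with constant ligand, in 100 mM Tris-HCl pH 7.5, 80 mM KCl, 4 mM MgCl2, BSA, DTT, yeast tRNA and Tween-20. The apparent Kd is the median of filtered per-cluster binding-curve fits, with green signal normalised to red-channel RNA signal and control-cluster median Fmax.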

[1] = designed as: OFF switch for flavin mononucleotide, no ligand
[2] = ligand present: flavin mononucleotide, designed as: OFF switch for flavin mononucleotide
[3] = designed as: ON switch for flavin mononucleotide, no ligand
[4] = ligand present: flavin mononucleotide, designed as: ON switch for flavin mononucleotide

Row | Sequence | apparent Kd [1] [nM] | apparent Kd [2] [nM] | apparent Kd [3] [nM] | apparent Kd [4] [nM]
1 | AUCCGGAGUCAGGAUAUGUGGCUAAAGAUGCGCAUAGAAGGGAUUACAUGAGGAUCACCCAUGUGGCUUACAUG | 132 | 109 |  | 
2 | AGUAAGAUGCAGAAGGUGUCAGCGAGAGCUGCGACAUGAGGAUCACCCAUGUACAAGUGAGUGUACAAGGAUAUGCAUCUUACA |  |  | 192 | 24
3 | CAUGUCCUCACAGGAUAUGCAAUGUAUUUCAUUGCAGAAGGGUGAAUACAUGAGGAUCACCCAUGUGGACAUGAUAUAUUUAAU |  |  | 725 | 77.8
4 | CAGCGCUGUCGAGAGGAUAUGCGGUGAUGGACAUGAGGAUCACCCAUGUAAGCGAUAGCAUUACGGCAGAAGGCUCUGCAGCUGC |  |  | 25.1 | 17.4
5 | AUACAUGUCCGAGGAUAUCUGGAAACAUUUUCAAGAGAAGGCGGACAUGAGGAUCACCCAUGUCUCUCCUCAUCAAAUCCAAGU | 7.84 | 46.6 |  | 
6 | CGUGAACGGACGCACUGUUUCCACAUGAGGAUCACCCAUGUGAAGGAUAUGACUGGCGCCACUUGUUAGAAGGUCACUGGGCGA | 39.8 | 71.1 |  | 
7 | AGAGAGAGCACAGGAUAUCCGCACACAUGCAGCGGAGAAGGGUGACCUUUUUGCACAUGAGGAUCACCCAUGUCCAGCACCACG |  |  | 25.7 | 13.3
8 | GUACAUGAGCAGAAGGGCAUUUAAUUAGAUUUUUAUGUUGAUCAGAUAUGCAGGAUAUGUUAAACAUGAGGAUCACCCAUGUAC |  |  | 235 | 44.2
9 | CAGUACUGAGGAUAUACAUGAGGAUCACCCAUGUGUUCCAGCUAGGAAACUUGCAAAAGUAGAAGGCAGUACUG | 12.1 | 30.6 |  | 
10 | AUUACAUGAGGAUCACCCAUGUACAGAACGUUUCAAUACAGUGAGGAUAUACGAAAUGUAGGAACGUAGAAGGCACUGGGUACA |  |  | 181 | 65.8
11 | CCGCUCUUGGUCAGGAUAUCUAUGCGGGCCAGCACAGAGAAGGGACAUGAGGAUCACCCAUGUUUCGGGAUGUA | 22.3 | 38.9 |  | 
12 | CAUGUCCUCACAGGAUAUGCUGGACUUUGUCCAGCAGAAGGGUGUUAACAUGAGGAUCACCCAUGUGGACAUGAUAUAUUUAAU |  |  | 933 | 69.8
13 | GUAAAUCAUGUAGGAUAUGCAUGGCGAAGCUACGCAGAAGGACAUGAGGAUCACCCAUGUCUCUCCGUCUGCGUACAGACGGAG | 27.4 | 188 |  | 
14 | UCGCUCCGUGUAGGAUAUCGUUGUAUUCUGCGGCGAGAAGGACAUGAGGAUCACCCAUGUAUGUUAUUAUCACGCGUGGCGCAA | 21 | 18.9 |  | 
15 | GGGUACAUCGGAGGAUAUCAUGUAAAUACAUGAGGAUCACCCAUGUCGAUGGAGACAUCGGAGAUUGAGAAGGGCGAUGUACCG |  |  | 647 | 75.8
16 | ACAAAGGUAGGAUAUCGGACUAUGGACAUGAGGAUCACCCAUGUGCGUCCAAUGCCCAACCGAGAAGGACCAACAG | 47.1 | 89 |  | 
17 | AUGCUUCACACAGGAUAUACAUGAGGAUCACCCAUGUGUCCUCCGUAGCUGACACGAGCUACGCGGUAGAAGGGUGUGAAGCAU | 91 | 698 |  | 
18 | UGGCUACAUGAGGAUCACCCAUGUCAGGAUAUGCCGUUAAAUUAACAUCAACGUACGGGUAGAAGGGACUGCGU | 24.3 | 23 |  | 
19 | UUGGACGUCGUAGGAUAUGUAGGAUAUACCUACAUGAGGAUCACCCAUGUUGACAUGGAAGAAGGACAGAAGGACGAUGUCCAU |  |  | 439 | 153
20 | AAUUCUAGGGUCAGCCUUAACACAUGAGGAUCACCCAUGUACAGAAGGCGAAGCAAAUGGACACUCGAGGAUAUGUACACUCCG | 6.22 | 8.01 |  | 
21 | AAAACACAUGAGGAUCACCCAUGUGAGGAUAUGCUAUGGAAAAUAAAAAUAAAACAUAGCAGAAGGCACAAAGG | 62.5 | 152 |  | 

Row | Sequence | apparent Kd [1] [nM] | apparent Kd [2] [nM] | apparent Kd [3] [nM] | apparent Kd [4] [nM]
22 | AAGCAAGCAGGGAUGCUUCGUAGGGAGGAUAUCUGACUGGGCGGACAUGAGGAUCACCCAUGUACAGAGAAGGCCCAAAACAAC | 376 | 61.6 |  | 
23 | CAGAGACAAGCAGGAUAUCGACACAUGAGGAUCACCCAUGUUCGUAGGAACCUGGGUCAAGUCUGCGAGAAGGGCUCGUCAGUA | 151 | 159 |  | 
24 | AGAAAGAAGCAAGGAUAUUGUAAGGUUAAUGUACAAGAAGGUGCUGUUUAUGUCUCUUAACAUGAGGAUCACCCAUGUAUUGGU |  |  | 52.6 | 44.1
25 | AUACUCAUGUAAGGAUAUGCAGCCGAACCGGCUGCAGAAGGUACUAUAAUACAUGAGGAUCACCCAUGUCAAAAUAAAAUAGUU |  |  | 52 | 21.5
26 | GCUAAGCGAAUUAAGAUGAAUAGAACAUGAGGAUCACCCAUGUAGGAUAUGCUACACAAAGUGUAGCAGAAGGACAAGCUUAGC | 20.2 | 25.4 |  | 
27 | UUGUGGUGCGUAGGAUAUCAUUGAGGGUCACCCUGAGAAGGACGUGAGGACAUGAGGAUCACCCAUGUGGAUCACCCAUGUCAU | 222 | 355 |  | 
28 | CGGGAGUCAGGAUAUACGAACAUGUCGCCAGAUGUCAAGGUACAUGAGGAUCACCCAUGUAGAAGGGAGGAGAU | 80.6 | 72.7 |  | 
29 | AGACGGAGCAGAGGAUAUACAUGAGGAUCACCCAUGUAAGAUCUCCAGGAAACUGGAGAUCAAAUGUAGAAGGCUGCUCCGUCA | 17.8 | 55.8 |  | 
30 | GUCAGCUCGUGAGGAUAUACAUGUGCUGGAUACAGCACUAAUUAAAUCACAUGAGGAUCACCCAUGUAGAAGGCACGAGCUGAU | 16.7 | 24.8 |  | 
31 | UAUAUAUAGUAAGGAUAUGUAAUUAUUUUAUCAACAGAAGGUACUGACAUGAGGAUCACCCAUGUUUUAGUGUGGGCAUGUAGA | 87.9 | 111 |  | 
32 | GGAUGCAAAGAGAAGGGCUACUGGUUGAAACCUGCGGCCUCUGGAACAUGAGGAUCACCCAUGUAGCAGGAUAUCUUUACGUCA | 173 | 39.4 |  | 
33 | AGAAACUACGAGAAGGACAUAUAAUUCUUCAGAUACAUGAGGAUCACCCAUGUAGGAUAUCGUAGUUUCAGGAUCGUGAGAUCA | 5.95 | 10.3 |  | 
34 | UCACGGGACUGAGGAUAUACAUGAACUAUUUUUGUAGAAGGCAGAAUGUUAGAUUAUACACUAAACAUGAGGAUCACCCAUGUU | 19.1 | 16.1 |  | 
35 | UAUUUAUAAUAUUUUAACAUGAGGAUCACCCAUGUCGCUAGACAGGAUAUAUUUUAUUUGUUUAAGUAGAAGGGUCGUAGAUUU |  |  | 166 | 138
36 | GGGAAGUGCCAGAAGGCUCCCGGAUUCCUAGGGAGAGGAUAUGGCACAUGAGGAUCACCCAUGUGGUAGAUCUGUUUCGAAGUG | 30.4 | 16.9 |  | 
37 | GGACGUCACAUUAACAUGAGGAUCACCCAUGUCAAAAGACAUGAGGAUAUGGAUAAUAAUAUAAACCAGAAGGCAUGGACGUCC |  |  | 526 | 29.2
38 | UGGUACAUCGGAGGAUAUCAUGUAUAUACAUGAGGAUCACCCAUGUCGAUGGAGACAUCGGAGAUUGAGAAGGCCGAUGUACCU |  |  | 799 | 33.3
39 | GUGCGGUCAGGAUAUGCAUGGCGGGACUUGCGUCGUGGCGUGGAGAAGGGACAUGAGGAUCACCCAUGUGGAGG | 107 | 84.9 |  | 
40 | AGAUCCUGAGUCAGGAUAUAGAGGCGGUAGCCUGGCUAGAAGGGACAUGAGGAUCACCCAUGUGGGUUCGAGCC | 17.7 | 31.3 |  | 
41 | AUAUUUGUUUAGAAGGACAUGAGGAUCACCCAUGUCGCUGGGCGCGGGAAACCGUGGGCGGCCAUGUAGGAUAUAGGGAGAUAU | 36.6 | 24 |  | 
